This is one part of a sample in which hits are shown more often than they occur.
UPR CHOP act – activators of apoptotic arm of unfolded protein response (CHOP) | CHO-CHOP luciferase reporter, UPR activation, luminescence; percent of tunicamycin response over DMSO baseline | activation, % at 10 µM | actives 0.34% (n = 330,000) | AID 449763;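 active means at 10 µM dose, activation of 40% or more, normalized to positive control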;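 further: 100% = tunicamycin at 10 µg/mL and 0% = DMSO alone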
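System: CHO-CHOP luciferase reporter cell line; amount: 500 cells/well; buffer or medium: F12 medium containing 10% fetal bovine serum; incubation: 6 h compound exposure at 37 °C after overnight seeding; measured by: luciferase luminescence after 10 min with Steady-Glo reagent; evaluation: % reporter activation, DMSO baseline versus tunicamycin full activation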
UPR XBP1 act – activators of adaptive arm of unfolded protein response (XBP1) | CHO-XBP1 luciferase reporter, IRE1-XBP1 UPR activation, luminescence; percent of tunicamycin response, DMSO as zero | activation, % at 20 µM | actives 0.33% (n = 330,000);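 active means versus positive control, 20 µM dose yields 30% or more activation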;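 further: 100% = tunicamycin at 10 µg/mL and 0% = DMSO only wells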
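Material: CHO cell line with stable XBP1 luciferase reporter; buffer or medium: F12 medium containing 10% fetal bovine serum; compound: single point, 20 µM final compound, 1% DMSO; incubation: 6 h treatment, 37 °C; measured by: glow luminescence from Steady-Glo reagent; evaluation: activation, % of tunicamycin; control set: tunicamycin high, DMSO low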
CHOP inh – CHOP inhibition in unfolded protein response | CHO-K1 CHOP-promoter luciferase, tunicamycin-induced, 15-18 h | inhibition, % at 10 µM | actives 3.8% (n = 220,000) | AID 2732;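 active means compounds that reduced the stress-induced luciferase reporter signal by more than about 70% of percent inhibition, limit read from the data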;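 further: 0% = tunicamycin plus vehicle and 100% = wells without tunicamycin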
FXN GAA850 act – increases GAA850 frataxin promoter reporter activity; AID 540364; actives 0.56% (n = 360,000); HEK293 lucGAA850 FXN promoter luciferase reporter, 24 h; percent of 10 µM SAHA response; activation, % at 6 µM;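 active means activation above the average of all compounds screened plus 3 SD, cutoff fixed separately per campaign, cut at about 7.5% in these data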;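 further: 0% = DMSO wells and 100% = 10 µM SAHA wells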
* = called active by the depositor; · = not tested or not shown.

SMILES	UPR CHOP act	UPR XBP1 act	CHOP inh	FXN GAA850 act
CCOC(=O)N1CCN(c2ncnc3c2[nH]c2ccc(F)cc23)CC1	3.9	1.8	71.0*	-1.0
O=c1[nH]cnc2c1nnn2C1OC(CO)C(O)C1O (centres undefined)	·	·	·	-1.5
CC(c1ccc2ccccc2c1)c1ccccc1C(=O)O (centres undefined)	·	·	·	0.2
CCCCN1C(=O)C(CC(=O)NC2CCCCC2)CC(C(=O)N(C(C)C)C(C)C)=C1C (centres undefined)	·	·	·	-1.7
CCc1nc2ccc(C(=O)NCCCn3ccnc3)cn2c1N(C)Cc1ccc(N(C)C)cc1	·	·	·	-1.4
CCOC(=O)C1(C)CCN1C(=O)c1ccc(C(=O)OC)cc1 (centres undefined)	·	·	·	1.4
CSCCC(NS(=O)(=O)c1ccc(Cl)cc1)C(=O)OCC(=O)NC12CC3CC(CC(C3)C1)C2 (centres undefined)	-0.8	-2.3	74.2*	3.8
CCC(CC)NC(=O)CON=C1c2ccccc2-c2ccccc21	0.4	-2.0	71.8*	-1.7
O=c1c(Cl)c(Nc2cccc(Cl)c2)cnn1-c1nc2ccccc2s1	2.2	-1.2	-2.4	-4.0
O=[N+]([O-])c1cc(Cl)cc(/C=N\Nc2ccccn2)c1O	-1.0	-0.7	93.3*	-2.1
CCCc1cc(-c2n[nH]c(=S)n2CC)cs1	-0.4	-0.6	38.2	4.2
CCn1c(SCC(=O)Nc2nc(-c3ccc(C)cc3)cs2)nnc1-c1ccccc1O	2.9	-2.3	85.8*	-1.9
C#CCn1cc(/C=N/Nc2nc3ccccc3[nH]2)c2ccccc21	3.8	8.9	13.6	4.9
COc1ccc(S(=O)(=O)NCCN2CCOCC2)c(C)c1C	1.5	-3.9	·	1.9
CN(C)c1ccc(-c2csc(C(O)c3ccc(F)c(F)c3)n2)cc1 (centres undefined)	·	·	·	2.0
CC(C)=CCC/C(C)=C/CNC(=O)C[C@H]1C[C@H](C(=O)N2CCOCC2)[C@@]2(CCC3CCCC3)c3[nH]c4cc(CCC(=O)N(C)C)ccc4c3CCN2C1=O	9.4	21.3	·	2.0
CCCCCCNC(=O)c1c(O)c2ccccc2[nH]c1=O	0.7	1.0	87.7*	-1.7
COc1ccc(C(=O)N2CCCCC2c2cc(C(=O)Nc3cccc(C#N)c3)no2)cc1 (centres undefined)	·	·	·	-0.3
Cc1oc(-c2ccc(Cl)cc2)nc1CN1CCC(C(=O)N2CCc3ccccc3C2)CC1	0.3	5.9	90.6*	-0.6
CC1CN(S(=O)(=O)c2cccc(C(=O)OCc3cc(=O)oc4cc(O)ccc34)c2)CC(C)O1 (centres undefined)	-0.5	2.2	·	0.6
CCc1nc2c(OCc3ccc(C(F)(F)F)cc3)cccn2c1N(C)C(=O)C1CC1	·	·	·	-1.7
COc1ccc(S(=O)(=O)N(Cc2ccccc2)Cc2nc3ccccc3c(=O)[nH]2)cc1	-1.7	-0.2	71.8*	-0.3
C[C@]12CC[C@H](O)CC1=CCC1C2CC[C@@]2(C)C1CC[C@@H]2NCc1ccccc1 (some centres undefined)	·	·	·	-0.6
COCCN1CCN(c2cc(-c3ccccc3)nc3cc(-c4cccc(F)c4)nn23)CC1	5.5	-0.3	80.3*	-0.4
COc1cc2[nH]c(=O)n(CCC(=O)N3CCN(c4cccc(C)c4C)CC3)c(=O)c2cc1OC	0.0	2.2	93.1*	2.7
SMILES	UPR CHOP act	UPR XBP1 act	CHOP inh	FXN GAA850 act
Nc1ccc2c(c1Cl)C(=O)c1ccc(N)c(Cl)c1C2=O	·	·	-35.9	8.4*
O=C(NCc1cccc(Cl)c1)c1cnn2c1NC(c1ccco1)CC2C(F)(F)F (centres undefined)	0.6	0.4	91.2*	1.9
CCOC(=O)C1(C)CCCN1C(=O)c1ccc(OC)c(OC)c1 (centres undefined)	·	·	·	0.8
Cc1cc(C(=O)COC(=O)c2ccc[nH]c2=O)c(C)n1-c1ccccc1	-2.9	-8.2	70.3*	-0.8
CC(C)c1ccc(NC(=O)C2(C)Cc3c(-c4ccc(C(N)=O)cc4)ccnc3O2)cc1 (centres undefined)	·	·	·	-1.1
COc1ccc(C)cc1N=Nc1ccc(O)c2ncccc12	·	·	104.1*	-4.0
O=[N+]([O-])c1cccc(S(=O)(=O)Nc2nc3ccccc3nc2Nc2cccc(S(=O)(=O)N3CCCCC3)c2)c1	·	·	82.4*	0.7
Cc1cccc2sc(NC(=O)C3CCCN(S(=O)(=O)c4cccc5nonc45)C3)nc12 (centres undefined)	-0.3	-3.9	80.6*	0.3
CC12CCC(C/C1=N\N=C1\NC(=O)/C(=C\c3ccc(Cl)cc3)S1)C2(C)C (centres undefined)	6.0	11.8	93.0*	1.0
COc1ccc(-c2ccc(SCc3ccccn3)nn2)cc1OC	1.3	0.7	-8.0	4.7
CN1c2ccccc2C(C)(C)[C@]12C=Cc1cc(O)ccc1O2	-1.4	1.6	95.2*	0.1
COc1ccc(CC(=O)N2CCN(c3ccccn3)CC2)cc1OC	-0.8	-2.3	-1.4	2.5
O=C(Cn1cc2c(n1)CCCC2)Nc1cc(-c2cccc(Cl)c2)no1	0.3	3.8	95.4*	2.1
CCOC(=O)C1=C(CSc2nc3ccccc3s2)NC(=O)NC1c1cccc([N+](=O)[O-])c1 (centres undefined)	-2.3	-4.9	78.0*	1.4
O=c1[nH]c(-c2ccccc2)ncc1OCc1ccccc1	·	·	·	1.4
CCc1ccc(-c2csc(NC(=O)C3CC(=O)N(c4ccc5c(c4)OCCO5)C3)n2)cc1 (centres undefined)	1.9	-4.3	85.2*	-7.5
COc1cc(/C=C2\SC(=O)N(Cc3ccc(F)cc3)C2=O)cc([N+](=O)[O-])c1O	0.8	-0.6	-4.4	-0.2
CC(O)(c1cccnc1)c1nc(-c2cccc3cccnc23)cs1 (centres undefined)	·	·	·	0.5
CCN(Cc1ccccc1)C(=O)CCc1nc(-c2ccc(C)cc2)no1	0.7	-0.8	70.5*	-0.5
CCOC(=O)c1c(N)sc2c1CCC(CC)C2 (centres undefined)	1.9	1.4	76.6*	1.9
CCOc1cc(/C=C2/C(=N)N3OC(C)=CC3=NC2=O)ccc1OCCOc1ccccc1	-2.7	3.9	91.7*	-1.3
COc1ccc(-c2csc(C(C)(O)c3cccnc3)n2)cc1 (centres undefined)	·	·	·	0.3
N#CC(C(=O)Nc1ccccc1)=C1CCCCC1	3.3	0.6	-16.1	0.1
